From ChEMBL document CHEMBL3627681, “Synthesis and biological evaluation of 1,3-diaryl pyrazole derivatives as potential antibacterial and anti-inflammatory agents” (2015)
Values after ≈ are worked out from the molar mass of the structure shown.

system: Escherichia coli; assay: Ratio of gatifloxacin MIC to compound MIC for Escherichia coli CCARM 1356 after 24 hrs by two-fold serial dilution method; type: functional; settings: not given

Row | Structure (SMILES) | Ratio
1 | N=C(N)N/N=C/c1cn(-c2ccc([N+](=O)[O-])cc2[N+](=O)[O-])nc1-c1cccc(Br)c1 | 4

system: Staphylococcus aureus; assay: Ratio of gatifloxacin MIC to compound MIC for quinolone-resistant Staphylococcus aureus CCARM 3519 after 24 hrs by two-fold serial dilution method; type: functional; settings: not given

Row | Structure (SMILES) | Ratio
2 | N=C(N)N/N=C/c1cn(-c2ccc([N+](=O)[O-])cc2[N+](=O)[O-])nc1-c1cccc(Br)c1 | 2

system: Staphylococcus aureus; assay: Antibacterial activity against quinolone-resistant Staphylococcus aureus CCARM 3519 after 24 hrs by two-fold serial dilution method; type: functional; settings: CCARM 3519, 24 h
Outline: (§1)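 Broth microdilution in Mueller-Hinton broth. Bacteria grown to mid-log phase, diluted 1000-fold, and inoculated at 10⁵ CFU/mL. Test compounds in DMSO, final DMSO not above 0.05%, final concentrations 64-0.5 µg/mL. Incubation 24 h at 37 °C, growth read as absorbance at 650 nm. MIC taken as the lowest concentration giving complete growth inhibition. Run three times.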

Row | Structure (SMILES) | MIC [µg/mL]
3 | N=C(N)N/N=C/c1cn(-c2ccc([N+](=O)[O-])cc2[N+](=O)[O-])nc1-c1cccc(Br)c1 | 2 (≈ 4.23 µM)

system: Staphylococcus aureus; assay: Ratio of gatifloxacin MIC to compound MIC for quinolone-resistant Staphylococcus aureus CCARM 3505 after 24 hrs by two-fold serial dilution method; type: functional; settings: not given

Row | Structure (SMILES) | Ratio
4 | N=C(N)N/N=C/c1cn(-c2ccc([N+](=O)[O-])cc2[N+](=O)[O-])nc1-c1cccc(Br)c1 | 4

system: Mus musculus; assay: Antiinflammatory activity in mouse assessed as inhibition of xylene-induced ear edema at 50 mg/kg, ip administered 30 mins before xylene challenge relative to control; type: functional; settings: not given
Outline: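 Mice received compound freshly dissolved in DMSO, 50 mg/kg ip at 0.05 mL/20 g body weight; vehicle controls got DMSO alone. After 30 min, 20 µL xylene was applied to the right ear. After a further 30 min, 7 mm plugs were cut from treated and untreated ears and edema taken as their weight difference. Result is % edema reduction versus vehicle controls.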

Row | Structure (SMILES) | inhibition in vivo at 50 mg/kg [%]
5 | N=C(N)N/N=C/c1cn(-c2ccc([N+](=O)[O-])cc2[N+](=O)[O-])nc1-c1cccc(Br)c1 | 81.7

system: Staphylococcus aureus; assay: Antibacterial activity against methicillin-resistant Staphylococcus aureus CCARM 3506 after 24 hrs by two-fold serial dilution method; type: functional; settings: CCARM 3506, 24 h; outline: as §1

Row | Structure (SMILES) | MIC [µg/mL]
6 | N=C(N)N/N=C/c1cn(-c2ccc([N+](=O)[O-])cc2[N+](=O)[O-])nc1-c1cccc(Br)c1 | 1 (≈ 2.11 µM)

system: Staphylococcus aureus; assay: Antibacterial activity against Staphylococcus aureus 209 after 24 hrs by two-fold serial dilution method; type: functional; settings: Staphylococcus aureus, 209, 24 h; outline: as §1

Row | Structure (SMILES) | MIC [µg/mL]
7 | N=C(N)N/N=C/c1cn(-c2ccc([N+](=O)[O-])cc2[N+](=O)[O-])nc1-c1cccc(Br)c1 | 2 (≈ 4.23 µM)

system: Pseudomonas aeruginosa; assay: Antibacterial activity against Pseudomonas aeruginosa 2004 after 24 hrs by two-fold serial dilution method; type: functional; settings: Pseudomonas aeruginosa, 2004, 24 h
Outline: (§2)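 Broth microdilution in Mueller-Hinton broth over final concentrations of 64–0.5. Bacteria were grown to mid-log phase and diluted 1000-fold, then inoculated at 10⁵ CFU/mL. Compounds were dissolved in DMSO, with final DMSO at most 0.05%. Plates were incubated 24 h at 37 °C and growth read as absorbance at 650 nm. MIC is the concentration giving complete growth inhibition. Three independent runs.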

Row | Structure (SMILES) | MIC [µg/mL]
8 | N=C(N)N/N=C/c1cn(-c2ccc([N+](=O)[O-])cc2[N+](=O)[O-])nc1-c1cccc(Br)c1 | > 64

system: Staphylococcus aureus; assay: Antibacterial activity against methicillin-resistant Staphylococcus aureus CCARM 3167 after 24 hrs by two-fold serial dilution method; type: functional; settings: CCARM 3167, 24 h; outline: as §1

Row | Structure (SMILES) | MIC [µg/mL]
9 | N=C(N)N/N=C/c1cn(-c2ccc([N+](=O)[O-])cc2[N+](=O)[O-])nc1-c1cccc(Br)c1 | 1 (≈ 2.11 µM)

system: Escherichia coli; assay: Antibacterial activity against Escherichia coli CCARM 1356 after 24 hrs by two-fold serial dilution method; type: functional; settings: CCARM 1356, 24 h; outline: as §2

Row | Structure (SMILES) | MIC [µg/mL]
10 | N=C(N)N/N=C/c1cn(-c2ccc([N+](=O)[O-])cc2[N+](=O)[O-])nc1-c1cccc(Br)c1 | 4 (≈ 8.45 µM)

system: Staphylococcus aureus; assay: Antibacterial activity against Staphylococcus aureus RN4220 after 24 hrs by two-fold serial dilution method; type: functional; settings: RN4220, 24 h; outline: as §1

Row | Structure (SMILES) | MIC [µg/mL]
11 | N=C(N)N/N=C/c1cn(-c2ccc([N+](=O)[O-])cc2[N+](=O)[O-])nc1-c1cccc(Br)c1 | 1 (≈ 2.11 µM)

system: Staphylococcus aureus; assay: Antibacterial activity against quinolone-resistant Staphylococcus aureus CCARM 3505 after 24 hrs by two-fold serial dilution method; type: functional; settings: CCARM 3505, 24 h; outline: as §1

Row | Structure (SMILES) | MIC [µg/mL]
12 | N=C(N)N/N=C/c1cn(-c2ccc([N+](=O)[O-])cc2[N+](=O)[O-])nc1-c1cccc(Br)c1 | 2 (≈ 4.23 µM)

system: Staphylococcus aureus; assay: Ratio of norfloxacin MIC to compound MIC for methicillin-resistant Staphylococcus aureus CCARM 3506 after 24 hrs by two-fold serial dilution method; type: functional; settings: not given

Row | Structure (SMILES) | Ratio
13 | N=C(N)N/N=C/c1cn(-c2ccc([N+](=O)[O-])cc2[N+](=O)[O-])nc1-c1cccc(Br)c1 | 4

system: Streptococcus mutans; assay: Antibacterial activity against Streptococcus mutans 3065 after 24 hrs by two-fold serial dilution method; type: functional; settings: Streptococcus mutans, 3065, 24 h; outline: as §2

Row | Structure (SMILES) | MIC [µg/mL]
14 | N=C(N)N/N=C/c1cn(-c2ccc([N+](=O)[O-])cc2[N+](=O)[O-])nc1-c1cccc(Br)c1 | 4 (≈ 8.45 µM)

system: Staphylococcus aureus; assay: Ratio of moxifloxacin MIC to compound MIC for quinolone-resistant Staphylococcus aureus CCARM 3519 after 24 hrs by two-fold serial dilution method; type: functional; settings: not given

Row | Structure (SMILES) | Ratio
15 | N=C(N)N/N=C/c1cn(-c2ccc([N+](=O)[O-])cc2[N+](=O)[O-])nc1-c1cccc(Br)c1 | 2

system: Candida albicans; assay: Antifungal activity against Candida albicans 7535 by two-fold serial dilution method; type: functional; settings: not given

Row | Structure (SMILES) | MIC [µg/mL]
16 | N=C(N)N/N=C/c1cn(-c2ccc([N+](=O)[O-])cc2[N+](=O)[O-])nc1-c1cccc(Br)c1 | 1 (≈ 2.11 µM)

system: Salmonella typhimurium; assay: Antibacterial activity against Salmonella typhimurium 2421 after 24 hrs by two-fold serial dilution method; type: functional, Salmonella enterica subsp. enterica serovar Typhimurium; settings: Salmonella enterica, 2421, 24 h; outline: as §2

Row | Structure (SMILES) | MIC [µg/mL]
17 | N=C(N)N/N=C/c1cn(-c2ccc([N+](=O)[O-])cc2[N+](=O)[O-])nc1-c1cccc(Br)c1 | 4 (≈ 8.45 µM)

system: Staphylococcus aureus; assay: Antibacterial activity against Staphylococcus aureus 503 after 24 hrs by two-fold serial dilution method; type: functional; settings: Staphylococcus aureus, 503, 24 h; outline: as §1

Row | Structure (SMILES) | MIC [µg/mL]
18 | N=C(N)N/N=C/c1cn(-c2ccc([N+](=O)[O-])cc2[N+](=O)[O-])nc1-c1cccc(Br)c1 | 2 (≈ 4.23 µM)

system: Staphylococcus aureus; assay: Ratio of oxacillin MIC to compound MIC for methicillin-resistant Staphylococcus aureus CCARM 3506 after 24 hrs by two-fold serial dilution method; type: functional; settings: not given

Row | Structure (SMILES) | Ratio
19 | N=C(N)N/N=C/c1cn(-c2ccc([N+](=O)[O-])cc2[N+](=O)[O-])nc1-c1cccc(Br)c1 | 64

system: Pseudomonas aeruginosa; assay: Antibacterial activity against Pseudomonas aeruginosa 2742 after 24 hrs by two-fold serial dilution method; type: functional; settings: Pseudomonas aeruginosa, 2742, 24 h; outline: as §2

Row | Structure (SMILES) | MIC [µg/mL]
20 | N=C(N)N/N=C/c1cn(-c2ccc([N+](=O)[O-])cc2[N+](=O)[O-])nc1-c1cccc(Br)c1 | > 64

system: Staphylococcus aureus; assay: Ratio of moxifloxacin MIC to compound MIC for quinolone-resistant Staphylococcus aureus CCARM 3505 after 24 hrs by two-fold serial dilution method; type: functional; settings: not given

Row | Structure (SMILES) | Ratio
21 | N=C(N)N/N=C/c1cn(-c2ccc([N+](=O)[O-])cc2[N+](=O)[O-])nc1-c1cccc(Br)c1 | 2

system: Escherichia coli; assay: Antibacterial activity against Escherichia coli KCTC 1924 after 24 hrs by two-fold serial dilution method; type: functional; settings: KCTC 1924, 24 h; outline: as §2

Row | Structure (SMILES) | MIC [µg/mL]
22 | N=C(N)N/N=C/c1cn(-c2ccc([N+](=O)[O-])cc2[N+](=O)[O-])nc1-c1cccc(Br)c1 | 2 (≈ 4.23 µM)
